{
  "source": "ChEMBL document CHEMBL1122698",
  "about": "“Selective delivery of cytotoxic compounds to cells by the LDL pathway” (1984)",
  "format_in_all_cases": "functional",
  "key": {"[1]": {"organism": "Homo sapiens", "experiment": "The compound was tested for the toxicity of normal +r-LDL, measured by its ability to inhibit the growth of normal human fibroblasts or chinese hamster ovary (CHO) cells, at concentration 0.5 ug/mL", "method_in_brief": "(§1)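 Compound reconstituted into LDL (r-LDL) and added to cells; concentration given as LDL protein, roughly equal to compound concentration. Cells plated 20 000/well, left 4 h, then r-LDL added. On day 3, wells washed with PBS to remove dead cells; adherent cells fixed in 15% formalin 15 min, crystal violet stained, scored visually on a 0–6 growth scale (untreated control = 6).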"}, "[2]": {"experiment": "The compound was tested for the toxicity of mutant+r-LDL, measured by its ability to inhibit the growth of normal human fibroblasts or chinese hamster ovary (CHO) cells, at concentration 0.5 ug/mL", "method_in_brief": "as §1"}, "[3]": {"organism": "Homo sapiens", "experiment": "(§2) The compound was tested for the toxicity of normal +r-LDL, measured by its ability to inhibit the growth of normal human fibroblasts or chinese hamster ovary (CHO) cells, at concentration 10 ug/mL", "method_in_brief": "(§3)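 Normal human fibroblasts were seeded at 20 000/well and held 4 h before addition of compound-reconstituted LDL (r-LDL) or methylated r-LDL. Comparison cells with few LDL receptors were receptor-negative homozygous FH fibroblasts or V-79 CHO cells. Doses are given as LDL protein concentration. On day 3 the cells were PBS-washed, fixed with 15% formalin for 15 min and stained with crystal violet. Growth was scored visually from 0 to 6, with untreated controls at 6.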"}, "[4]": {"experiment": "The compound was tested for the toxicity of mutant+r-LDL, measured by its ability to inhibit the growth of normal human fibroblasts or chinese hamster ovary (CHO) cells, at concentration 10 ug/mL", "method_in_brief": "as §1"}, "[5]": {"organism": "Homo sapiens", "experiment": "The compound was tested for the toxicity of normal+r-LDL, measured by its ability to inhibit the growth of normal human fibroblasts or chinese hamster ovary (CHO) cells, at concentration 10 ug/mL", "method_in_brief": "as §3"}, "[6]": {"organism": "Homo sapiens", "experiment": "The compound was tested for the toxicity of normal+r-LDL, measured by its ability to inhibit the growth of normal human fibroblasts or chinese hamster ovary (CHO) cells, at concentration 2 ug/mL", "method_in_brief": "as §3"}, "[7]": {"experiment": "The compound was tested for the toxicity of mutant+r-LDL, measured by its ability to inhibit the growth of normal human fibroblasts or chinese hamster ovary (CHO) cells, at concentration 2 ug/mL", "method_in_brief": "as §3"}, "[8]": {"organism": "Homo sapiens", "experiment": "The compound was tested for the toxicity of +Me-r-LDL,measured by its ability to inhibit the growth of normal human fibroblasts or chinese hamster ovary (CHO) cells, at concentration 80 ug/mL", "method_in_brief": "(§4)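 SV-40-transformed human fibroblasts (SV-589) were seeded at 20 000/well and left 4 h. They were then exposed to compound-reconstituted LDL or reconstituted methylated LDL (Me-r-LDL, not recognised by LDL receptors). Doses are given as LDL protein concentration. On day 3 the wells were PBS-washed to remove dead cells, and adherent cells were fixed with 15% formalin for 15 min and stained with crystal violet. Growth was scored visually, with untreated controls scored 4.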"}, "[9]": {"organism": "Homo sapiens", "experiment": "The compound was tested for the toxicity of +r-LDL,measured by its ability to inhibit the growth of normal human fibroblasts or chinese hamster ovary (CHO) cells, at concentration 80 ug/mL", "method_in_brief": "as §4"}, "[10]": {"organism": "Homo sapiens", "experiment": "The compound was tested for the toxicity of normal +r-LDL, measured by its ability to inhibit the growth of normal human fibroblasts or chinese hamster ovary (CHO) cells, at concentration 80 ug/mL", "method_in_brief": "as §3"}, "[11]": {"organism": "Homo sapiens", "experiment": "as §2", "method_in_brief": "as §1", "remark": "listed apart in the source"}, "[12]": {"organism": "Homo sapiens", "experiment": "The compound was tested for the toxicity of normal +r-LDL, measured by its ability to inhibit the growth of normal human fibroblasts or chinese hamster ovary (CHO) cells, at concentration 20 ug/mL", "method_in_brief": "as §3"}, "[13]": {"experiment": "The compound was tested for the toxicity of mutant+r-LDL, measured by its ability to inhibit the growth of normal human fibroblasts or chinese hamster ovary (CHO) cells, at concentration 20 ug/mL", "method_in_brief": "as §3"}},
  "data": [
    {"smiles": "CC1=C(/C=C/C(C)=C/C=C/C(C)=C\\CN2CCOCC2)C(C)(C)CCC1", "values": [
      {"measurement": "Growth of cells", "setting": "[1]", "value": 0},
      {"measurement": "Growth of cells", "setting": "[2]", "value": 0}
    ]},
    {"smiles": "CCCCCCCC/C=C\\CCCCCCCCC(=O)O[C@H]1CC[C@@]2(C)C(=CC[C@H]3[C@@H]4CC[C@H](C(C)COC(=O)N(CCCl)CCCl)C4CC[C@@H]32)C1", "note": "(stereo partly drawn)", "values": [
      {"measurement": "Growth of cells", "setting": "[3]", "value": 0},
      {"measurement": "Growth of cells", "setting": "[4]", "value": 6}
    ]},
    {"smiles": "CCCCCCCC/C=C\\CCCCCCCCOC(=O)N(CCCl)CCCl", "values": [
      {"measurement": "Growth of cells", "setting": "[5]", "value": 0},
      {"measurement": "Growth of cells", "setting": "[6]", "value": 2},
      {"measurement": "Growth of cells", "setting": "[4]", "value": 0},
      {"measurement": "Growth of cells", "setting": "[7]", "value": 5}
    ]},
    {"smiles": "CCCCCCCC/C=C\\CCCCCCCCC(=O)O[C@H]1CC[C@@]2(C)C(=CC[C@H]3[C@@H]4CC[C@H](C(C)COC(=O)CCCc5ccc(N(CCCl)CCCl)cc5)C4CC[C@@H]32)C1", "note": "(stereo partly drawn)", "values": [
      {"measurement": "Growth of cells", "setting": "[8]", "value": 4},
      {"measurement": "Growth of cells", "setting": "[9]", "value": 4},
      {"measurement": "Growth of cells", "setting": "[10]", "value": 6}
    ]},
    {"smiles": "CCCCCCCC/C=C\\CCCCCCCCOC(=O)N1CCOC(CCCCCCCCCCCC)C1", "note": "(stereo not drawn)", "values": [
      {"measurement": "Growth of cells", "setting": "[11]", "value": 6},
      {"measurement": "Growth of cells", "setting": "[4]", "value": 6}
    ]},
    {"smiles": "CC(C)CCCC(C)C1CCC2C3CC=C4CC(OC(=O)Cc5ccc(N(CCCl)CCCl)cc5)CCC4(C)C3CCC12C", "note": "(stereo not drawn)", "values": [
      {"measurement": "Growth of cells", "setting": "[12]", "value": 6},
      {"measurement": "Growth of cells", "setting": "[13]", "value": 6}
    ]},
    {"smiles": "CCCCCCCC/C=C\\CCCCCCCCOC(=O)N(CCCCCCCCCCCC)CC(F)(F)F", "values": [
      {"measurement": "Growth of cells", "setting": "[3]", "value": 6},
      {"measurement": "Growth of cells", "setting": "[4]", "value": 6}
    ]},
    {"smiles": "CCCCCCCC/C=C\\CCCCCCCCOC(=O)N(CCCCCCCCCCCC)CC(F)F", "values": [
      {"measurement": "Growth of cells", "setting": "[11]", "value": 6},
      {"measurement": "Growth of cells", "setting": "[4]", "value": 6}
    ]},
    {"smiles": "CCCCCCCC/C=C\\CCCCCCCCC(=O)O[C@H]1CC[C@@]2(C)C(=CC[C@H]3[C@@H]4CC[C@H](C(C)COC(=O)N5CCOC(CCCCCCCCCCCC)C5)C4CC[C@@H]32)C1", "note": "(stereo partly drawn)", "values": [
      {"measurement": "Growth of cells", "setting": "[11]", "value": 6},
      {"measurement": "Growth of cells", "setting": "[4]", "value": 6}
    ]},
    {"smiles": "CCCCCCCC/C=C\\CCCCCCCCN1CCOCC1", "values": [
      {"measurement": "Growth of cells", "setting": "[1]", "value": 0},
      {"measurement": "Growth of cells", "setting": "[2]", "value": 1}
    ]},
    {"smiles": "CCCCCCCC/C=C\\CCCCCCCCC(=O)O[C@H]1CC[C@@]2(C)C(=CC[C@H]3[C@@H]4CC[C@H](C(C)COC(=O)NCCCCCCCCCCCC)C4CC[C@@H]32)C1", "note": "(stereo partly drawn)", "values": [
      {"measurement": "Growth of cells", "setting": "[11]", "value": 6},
      {"measurement": "Growth of cells", "setting": "[4]", "value": 6}
    ]},
    {"smiles": "CCCCCCCC/C=C\\CCCCCCCCC(=O)O[C@H]1CC[C@@]2(C)C(=CC[C@H]3[C@@H]4CC[C@H](C(C)CCCOC(=O)CCCc5ccc(N(CCCl)CCCl)cc5)C4CC[C@@H]32)C1", "note": "(stereo partly drawn)", "values": [
      {"measurement": "Growth of cells", "setting": "[8]", "value": 4},
      {"measurement": "Growth of cells", "setting": "[9]", "value": 4}
    ]},
    {"smiles": "CCCCCCCC/C=C\\CCCCCCCCN1CC(C)OC(C)C1", "note": "(stereo not drawn)", "values": [
      {"measurement": "Growth of cells", "setting": "[1]", "value": 0},
      {"measurement": "Growth of cells", "setting": "[2]", "value": 0}
    ]},
    {"smiles": "CCCCCCCC/C=C\\CCCCCCCCC(=O)O[C@H]1CC[C@@]2(C)C(=CC[C@H]3[C@@H]4CC[C@H](C(C)C(=O)N5CCOC(CCCCCCCCCCCC)C5)C4CC[C@@H]32)C1", "note": "(stereo partly drawn)", "values": [
      {"measurement": "Growth of cells", "setting": "[1]", "value": 6},
      {"measurement": "Growth of cells", "setting": "[2]", "value": 6}
    ]},
    {"smiles": "CCCCCCCC/C=C\\CCCCCCCCNC(=O)C(C)[C@H]1CC[C@@H]2C1CC[C@H]1[C@H]2CC=C2C[C@@H](OC(=O)CCCCCCCC/C=C\\CCCCCCCC)CC[C@@]21C", "note": "(stereo partly drawn)", "values": [
      {"measurement": "Growth of cells", "setting": "[12]", "value": 6},
      {"measurement": "Growth of cells", "setting": "[13]", "value": 6}
    ]}
  ]
}
